NR3A LBD binder – modulators (binders) of human NR3A ligand-binding domain. NR3A LBD differential scanning fluorimetry, Tm shift; 0% = protein alone, 100% = glycine-bound protein. Tm shift relative to glycine control, % at 25 µM. 2.5% of 340,000 active. AID 1259313;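 active = melting temperature shift of at least 10% of the positive control shift, at one fixed dose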
GC-B act – GC-B (human) receptor activation | P20594 | HEK293-GC-B cells, CNP EC30, cGMP TR-FRET; 0% at EC30 CNP, 100% saturating CNP | activation, % at 10 µM | 0.11% of 370,000 active;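 active = activation at 10 µM reaching about 35% in either raw or pattern-adjusted values, limit read from the data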
GC-A act – GC-A (human) enzyme activation; HEK293 GC-A cells, cGMP TR-FRET, EC30 ANP; 0% at EC30 ANP, 100% saturating ANP; activation, % at 10 µM; 0.14% of 370,000 active; AID 1671463; in the data active = activation above about 40%
GASC-1 inh – blocks human GASC-1 demethylase activity; inhibition, % at 2.35 µM; AID 2099; 0.069% of 330,000 active; GST-JMJD2C(1-420) H3K9me3 demethylation, DELFIA europium;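 active = more than half of a compound's replicate wells show inhibition beyond 50%, single wells judged on their own value; inconclusive = some, but no more than half, of replicates pass 50% inhibition; inactive = no replicate passes 50% inhibition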;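 also: signal counts dimethyl H3K9 product captured on neutravidin plate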
Target sequence (Q9H3R0 1-420 limits assumed): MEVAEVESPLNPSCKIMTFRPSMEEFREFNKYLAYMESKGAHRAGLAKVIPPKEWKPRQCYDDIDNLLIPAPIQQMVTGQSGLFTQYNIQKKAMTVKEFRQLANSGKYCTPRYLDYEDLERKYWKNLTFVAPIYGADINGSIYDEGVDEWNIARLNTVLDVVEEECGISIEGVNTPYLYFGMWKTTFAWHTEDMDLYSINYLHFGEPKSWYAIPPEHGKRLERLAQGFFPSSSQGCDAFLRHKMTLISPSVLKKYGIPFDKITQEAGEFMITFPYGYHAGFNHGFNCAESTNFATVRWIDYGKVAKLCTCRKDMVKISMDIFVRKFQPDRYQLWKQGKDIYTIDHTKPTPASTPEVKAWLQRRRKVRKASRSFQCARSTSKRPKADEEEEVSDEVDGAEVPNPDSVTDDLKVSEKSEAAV
aDG glyco act – increases alpha dystroglycan glycosylation. Pro5-aDG cells, alpha-DG glycosylation AlphaScreen (IIH6); 0% Pro5, 100% B10-LARGE cell signal. activation, % at 10 µM. 0.22% of 360,000 active. AID 624168;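 active = activation of at least 8% versus controls, or a plate z-score of at least 8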;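 also: Pro5 are CHO cells carrying HIG-tagged alpha-DG that lacks glycosylation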
Hep lipid drop – hepatic lipid droplet formation modulation; AML12 mouse hepatocytes, oleate lipid droplets, BODIPY imaging; inhibition, % at 6.5 µM; 0.4% of 240,000 active; AID 1656;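 active = lipid droplet intensity inhibited by at least 50%, with more than 500 cells counted; inconclusive = wells with under 300 cells, treated as cytotoxic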
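Assay system: AML12 mouse liver cells | Compound dosing: One dose, 6.5 µM compound | Read-out basis: Droplet intensity reduction, % inhibition | Measured by: Fluorescence imaging, 20x objective, two fields per well | Schedule: Overnight treatment with compound plus oleate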
Each line names hits and unclear results; the compound was inactive in the other large screens. In the library only some 3% were active in any assay of this set; here they are far more common.

Cc1cccc(-c2nnn3c2nc(NCCc2ccc(S(N)(=O)=O)cc2)c2ccccc23)c1	NR3A LBD binder 33
CC[C@H](C)[C@H]1CNC(=O)C(=O)N1CC1CCN(CC(C)C)CC1	none (no result: NR3A LBD binder, GASC-1 inh, aDG glyco act, Hep lipid drop)
CCCCNC(=S)N(C)/N=C/c1ccc(OCC(=O)Nc2c(C)cc(C)cc2C)c(OC)c1	none
COc1ccc(OC)c(NC(=O)c2ccc(OCC(=O)N3CCOCC3)c(OC)c2)c1	NR3A LBD binder 22 (no result: Hep lipid drop)
CCCCN1CCCOc2cc(Br)ccc2S1(=O)=O	none (no result: NR3A LBD binder, GASC-1 inh, aDG glyco act, Hep lipid drop)
O=C(N/N=C/c1c[nH]c2ccc(Br)cc12)c1ccncc1	NR3A LBD binder 26
O=C(NC(Cc1c[nH]c2ccccc12)C(=O)N/N=C/c1cccc2ccccc12)c1cccs1 (stereo unspecified)	NR3A LBD binder 19
Cc1[nH]c2ccccc2c1/C=N/NC(=O)c1cc(-c2ccccc2)n[nH]1	NR3A LBD binder 19
CCC(=O)Nc1cccc(NC(=O)c2ccccc2Cl)c1	none
COc1ccc(-c2cc(C(=O)Nc3cc(OC)cc(C(=O)Nc4cccc(C(F)(F)F)c4)c3)[nH]n2)cc1	NR3A LBD binder 29.1
COc1cc(/C=N/NC(=S)NC(C)C)ccc1OCC(=O)Nc1c(C)cc(C)cc1C	GC-B act 44
Cc1ccsc1C(=O)N1CCC1(C)C(=O)NS(=O)(=O)c1ccc(Br)cc1 (stereo unspecified)	none (no result: NR3A LBD binder, GASC-1 inh, Hep lipid drop)
COc1ccc(-c2nc3ccccc3c(=O)n2O)cc1	NR3A LBD binder 32
C[C@@H]1CN([C@@H](C)CO)C(=O)CCCn2cc(nn2)CO[C@H]1CN(C)C(=O)Nc1ccccc1F	none (no result: NR3A LBD binder, GASC-1 inh, aDG glyco act, Hep lipid drop)
Nc1cc(Cl)cc2c1-c1ccc(Cl)cc1C2	NR3A LBD binder 23 (no result: GASC-1 inh, Hep lipid drop)
O=C(CSc1nnc(CNc2cccc(Cl)c2)o1)OC1CCCCC1	none (no result: Hep lipid drop)
Cc1ccc2c(C)c(C)c(=O)n(C)c2c1	NR3A LBD binder 11 (no result: GASC-1 inh, Hep lipid drop)
Cc1cc(C)c(S(C)(=O)=O)c(S(=O)(=O)c2ccc(Cl)cc2)n1	none (no result: Hep lipid drop)
Cc1onc(-c2ccccc2)c1C(=O)N/N=C/c1ccco1	none
Cc1cccc(C)c1NC(=O)[C@H]1CC(=O)O[C@@H]1c1ccccc1	none (no result: NR3A LBD binder, GASC-1 inh, aDG glyco act, Hep lipid drop)
COc1n[nH]c(C(=O)Nc2cc(Cl)ccc2Cl)c1[N+](=O)[O-]	none
COc1ccc(NC(=O)c2cccc(S(=O)(=O)Nc3ccc(Br)cc3)c2)cn1	NR3A LBD binder 22
Nc1nonc1-n1nnc(C(=O)N/N=C/c2ccncc2)c1CSc1ccccc1	NR3A LBD binder 11
Cc1ccc2nc(/C(C#N)=C\c3ccc(Oc4ccc([N+](=O)[O-])cn4)cc3)[nH]c2c1	NR3A LBD binder 12
O=C(CC1S/C(=N/N=C/c2cccs2)NC1=O)Nc1ccc(Cl)c(Cl)c1 (stereo unspecified)	NR3A LBD binder 28.5
Cc1ccc(C(=O)Nc2cccc(S(=O)(=O)N3CCOCC3)c2)cc1[N+](=O)[O-]	none
O=S(=O)(c1ccccc1F)N1CCC(c2nc3ccccc3o2)CC1	none (no result: NR3A LBD binder, GASC-1 inh, aDG glyco act, Hep lipid drop)
CC1CCC2(CC1)NC(=O)N(CC(=O)Nc1ccc3[nH]c(=O)[nH]c3c1)C2=O (stereo unspecified)	NR3A LBD binder 19 (no result: Hep lipid drop)
CCOC(=O)C1(CC2CCCCO2)CCN(C(=O)Nc2ccc(SC)cc2)CC1 (stereo unspecified)	none
COc1cccc(/C=N/Nc2snc(SC)c2C#N)c1O	NR3A LBD binder 30
COCc1cc(N2CCNC[C@@H]2C)ccc1N1CCN(Cc2ccccc2)[C@@H](C)C1	none (no result: NR3A LBD binder, GASC-1 inh, aDG glyco act, Hep lipid drop)
Cc1ccc(NC(=O)CN2C(=O)CCS(=O)(=O)c3ccccc32)cc1Cl	NR3A LBD binder 15
Cc1cc(Br)cc(/C=N/NC(=O)c2ccc3c(c2)OCO3)c1O	none
CC(C)CCN1C(=O)COc2ccccc2C1c1nnnn1-c1ccc2c(c1)OCCO2 (stereo unspecified)	none (no result: NR3A LBD binder, GASC-1 inh, aDG glyco act, Hep lipid drop)
COC(=O)[C@H](C(C)C)N(CCCc1cn(CC2CCCCC2)nn1)S(=O)(=O)c1ccccc1Br	none (no result: NR3A LBD binder, GASC-1 inh, aDG glyco act, Hep lipid drop)
O=C(CN1C(=O)CCSc2ccccc21)Nc1ccc(F)cc1F	none (no result: NR3A LBD binder, GASC-1 inh, aDG glyco act, Hep lipid drop)
N/C(=N\c1nc2ccccc2o1)NC(=O)/C=C/c1ccccc1	NR3A LBD binder 22
COc1cccc(N2CCN(C(=O)COc3cc(=O)n(C)c4ccccc34)CC2)c1	none (no result: NR3A LBD binder, GASC-1 inh, aDG glyco act, Hep lipid drop)
COc1ccc(COC(=O)N/N=C/c2cccs2)cc1	NR3A LBD binder 32
Cc1ccc(C(=O)N/N=C/c2c[nH]c3ccccc23)o1	none
COc1ccc2nc(NC(=S)N(C)C)sc2c1	NR3A LBD binder 24
O=C(Nc1ccc(NC(=O)c2cccnc2Cl)cc1)c1cccc(Cl)c1	NR3A LBD binder 22
Cc1ccc(N(CC(=O)NC2CCCC2)C(=O)c2nsc(Cl)c2Cl)cc1	none
N=C1C(c2nc3ccccc3s2)=C(O)CN1Cc1ccccc1	GC-A act 46
CCCCNC(=O)c1ccc(N2CCOCC2)c(NS(=O)(=O)c2ccc(OC)cc2)c1	none (no result: Hep lipid drop)
O=C(Nc1ccccc1)c1cccc(S(=O)(=O)Nc2ccccn2)c1	NR3A LBD binder 16
CCCN(CCC)C(=O)c1cc2c(=O)[nH]c3ccc(C)cc3c2s1	none
CC(C)(C)OC(=O)NCCCc1ccc2c(c1)[C@]1(CCC[C@@H](OCc3ccccc3)[C@@H]1NC(=O)CCc1ccccc1)C(=O)N2Cc1ccccc1	none (no result: NR3A LBD binder, GASC-1 inh, aDG glyco act, Hep lipid drop)
COCCCn1c(SCc2cccc(C(F)(F)F)c2)nc2cc(OC)c(OC)cc2c1=N	NR3A LBD binder 10 (no result: Hep lipid drop)
O=C(Nc1ccc(F)cc1)Nc1ccc(N2CCCC2)c(S(=O)(=O)Nc2ccccc2Cl)c1	NR3A LBD binder 34
CCC(COC)Oc1cc(NCc2ccccc2)c2ncn(C(C)C)c2c1 (stereo unspecified)	GC-B act 57.0 (no result: Hep lipid drop)
O=C(O)C(c1ccccc1)N1C(=O)/C(=C\c2ccc(-c3ccc(Br)cc3)o2)SC1=S (stereo unspecified)	none
O=[N+]([O-])c1cc2no[n+]([O-])c2cc1N1CCCCC1	GC-A act 42.3 (no result: GASC-1 inh, Hep lipid drop)
COC(=O)c1ccc(NCc2c(O)ccc(O)c2Br)cc1Cl	NR3A LBD binder 32 (no result: GASC-1 inh, Hep lipid drop)
O=C(NC1CCSc2ccccc21)c1cccc(OC(F)F)c1 (stereo unspecified)	none
COc1cc(C2CC(=O)c3c(O)cc(O)cc3O2)ccc1O (stereo unspecified)	none
O=C(OCC(=O)c1c[nH]c2ccccc12)c1ccc([N+](=O)[O-])s1	none
COc1ccccc1OCCC(=O)NNC(=O)c1ccccc1F	none (no result: GASC-1 inh, Hep lipid drop)

High-throughput results deposited in PubChem by several laboratories.
